The subject of series [1] is bovine lens protease-rich fraction. Briefly: Hydrolysis of MCA-62-70 substrate by lens protease in the presence of inhibitors. It counts as biochemical. To be noted: for inhibition of MCA-62-70 hydrolysis: pre-incubated 30 min at 37 °C.
Series [2] relates to Arg-MCA hydrolyzing activity (aminopeptidase activity). Briefly: Arg-MCA hydrolysis. The class given is biochemical, bovine.
The nature of a further series: protease-rich human. The note with it: 37 °C, up to 5 h.
The subject of series [3] is human lens extracts (cortical, nuclear). Briefly: MCA-62-70 hydrolytic activity in human lenses of different age. It counts as biochemical. The note with it: for total protease activity (MCA-62-70 hydrolyzed): water-soluble proteins. A digest of the protocol: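 Cortical and nuclear regions of frozen young, middle-aged and old human lenses separated by dissection; water-soluble extracts (1 mg protein) incubated with 25 μg MCA-62-70 substrate, 2 h, 37 °C. Fluorescence read before and after (ex 326, em 398 nm). Amount hydrolysed taken from a standard curve of trypsin-digested substrate; average ± SE of four independent experiments; one-way ANOVA with Tukey's test.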

Series [4] concerns bovine lens extracts (outer cortical, inner cortical, nuclear). Briefly: MCA-62-70 hydrolytic activity in regions of bovine lens. It counts as biochemical. To be noted: 1 mg protein extract, 37 °C. A digest of the protocol:
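Decapsulated bovine lenses stirred at 4 °C in 50 mM sodium phosphate, 150 mM NaCl, pH 7.2, dissolving outer cortex (about a third of wet weight), then inner cortex (about a third); remaining nucleus homogenised. Each fraction centrifuged 30,000 × g, 30 min; supernatant (1 mg protein) incubated with 25 μg MCA-62-70, 2 h, 37 °C; fluorescence read before and after (ex 326, em 398 nm).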

Series [5] deals with peptidase-rich fraction of bovine lens extract.
For series [6] the following is noted: bovine, 37 °C.
The nature of series [7]: bovine lens extract containing 5 mg protein. To be noted: 37 °C, up to 16 h.

“Also recorded” adds a separate entry of the source. No end group written: not given here.

Take `O=c1oc(Cl)c(Cl)c2ccccc12` [3,4-DCI]: the “inhibition of MCA-62-70 hydrolysis” value in series [1] (500 μM) is “up to 85%”.

For the compound `CC(C)C[C@H](NC(=O)[C@@H](O)[C@H](N)Cc1ccccc1)C(=O)O` [Bestatin, reference compound], the “inhibition of Arg-MCA hydrolyzing activity (aminopeptidase activity)” value in series [2] (protease preparation treated with bestatin) is listed as “complete inhibition”.

On to `O=C(O)CN(CCN(CC(=O)O)CC(=O)O)CC(=O)O` [EDTA, ethylene diamine tetraacetic acid], for which the “inhibition of MCA-62-70 hydrolysis” value in series [1] (concentration not given) is on record as 50%.

On to `O=C(O)CN(CCOCCOCCN(CC(=O)O)CC(=O)O)CC(=O)O` [EGTA, ethylene glycol tetraacetic acid], for which, in series [1] (concentration not given), the “inhibition of MCA-62-70 hydrolysis” value is recorded as 50%.

As for `NC(=O)CI` [Iodoacetamide], the “Relative activity (%)” value in series [1] is 97%.

In the case of MCA-SEVRSDRD[Lys(Dnp)]RR-NH2, in the series “protease-rich human”, the fragment found entry is listed as “MCA-62-68 (MCA-SEVRSDR); also recorded: MCA-62-65 (MCA-SEVR); also recorded: MCA-62-66 (MCA-SEVRS), major”.

For the compound “MCA-SEVRSDRD[Lys(Dnp)]RR-NH2 [MCA-62-70]”, the “share of total lens enzymatic activity in the cortical region” value in series [3] (human lens cortical region, all age groups) is listed as roughly 90%. Moreover, the “total protease activity (MCA-62-70 hydrolyzed)” value was 7.26 ± 0.83 n moles/h in series [3] (middle-aged (40 ± 2 years) human lenses), 5.49 ± 0.29 nmol/h in series [3] (older (60 ± 2 years) human lenses) and 8.84 ± 0.96 nmol/h in series [3] (young (20 ± 2 years) human lenses). Also, the “enzymatic activity (MCA-62-70 hydrolysis)” value in series [4] (bovine lens inner cortex) amounted to 0.10 ± 0.01 nmoles/hr/mg protein; in series [4] (bovine lens nuclear region), 0.04 ± 0.003 nmoles/hr/mg protein; in series [4] (bovine lens outer cortical region) it was 0.58 ± 0.04 nmoles/hr/mg protein.

With RPPGFSPFR [bradykinin, Bradykinin], in series [5], the “hydrolysis after 2 h” value is “complete hydrolysis” and the “slowing of hydrolysis rate versus peptide incubated alone” value came to 40%.

SDRDKFVIFLDVKHF: the not cleaved entry in series [6] was “αA-66-80 was not hydrolyzed”.

Take Succinyl-DVKHFSPEDK-Biotin: in series [7], the fragment found entry is recorded as “αA-76-78; also recorded: αA-76-80; also recorded: αA-76-82, major”.

For Succinyl-ISEVRSDRDK-Biotin, the fragment found result in series [7] was “αA-61-65; also recorded: αA-61-66”.

“α-crystallin: bovine lens α-crystallin, molecular chaperone protein added to the peptidase incubations”: the “increase of Arg-MCA hydrolysis by peptidase-rich bovine lens fraction” value in series [2] (addition of 12.5 nmoles α-crystallin, data not shown) is roughly 4 fold.

Values taken from publication PMC3619423 (Experimental eye research, 2013).
